Results on six molecules are retold here after ChEMBL document CHEMBL1143845, “In vitro activities of isavuconazole and other antifungal agents against Candida bloodstream isolates” (2007).

Values after ≈ are worked out from the molar mass of the structure shown.

Format in all cases: functional
In one assay the test system is Candida. Description: Antifungal activity against Candida sp. bloodstream isolates by broth microdilution method. An outline of the steps:
(§1)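 CLSI M27-A2 broth microdilution in RPMI 1640 buffered to pH 7.0 with 0.165 M MOPS. Consecutive blood-culture isolates were subcultured at least twice on Sabouraud dextrose agar. Final inoculum was 0.5 × 103 to 2.5 × 10^3 cells/ml against twofold drug dilutions, incubated in air at 35°C for 24–48 h. MIC was read visually as no growth or ≥50% growth reduction versus drug-free control, depending on agent.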

The next assay deals with Pichia kudriavzevii. Description: Antifungal activity against Candida krusei bloodstream isolates by broth microdilution method. The gist of the method: as §1
On the technique in general: Broth dilution looks for growth in wells or tubes with falling amounts of substance.

Another assay concerns Nakaseomyces glabratus. Description: Antifungal activity against Candida glabrata bloodstream isolates by broth microdilution method. An outline of the steps:
as §1

The nature of assay [1]: Antifungal activity against Candida tropicalis bloodstream isolates by broth microdilution method. The gist of the method:
as §1

The next assay relates to Candida albicans. Description: Antifungal activity against Candida albicans bloodstream isolates by broth microdilution method. An outline of the steps: as §1
A further assay concerns Candida parapsilosis. Description: Antifungal activity against Candida parapsilosis bloodstream isolates by broth microdilution method. Conditions: Lodderomyces parapsilosis. The gist of the method: as §1

Consider `C[C@@H](c1ncncc1F)[C@](O)(Cn1cncn1)c1ccc(F)cc1F` [VORICONAZOLE], for which the MIC50 (usually an inhibitory concentration at the 50% level, which refers to growth in some studies and to a panel of isolates in others) in the assay on Candida was 0.031 µg/mL (≈ 0.0887 µM); against Pichia kudriavzevii, 0.5 µg/mL (≈ 1.43 µM); against Nakaseomyces glabratus, 0.5 µg/mL (≈ 1.43 µM); in assay [1], 0.063 µg/mL (≈ 0.18 µM); in the assay on Candida albicans, 0.016 µg/mL (≈ 0.0458 µM); in the assay on Candida parapsilosis, 0.031 µg/mL (≈ 0.0887 µM). For the same molecule, the MIC90 (usually an inhibitory concentration at the 90% level, which refers to growth in some studies and to a panel of isolates in others) in the assay with Candida was determined as 0.5 µg/mL (≈ 1.43 µM); in the assay on Pichia kudriavzevii, 1 µg/mL (≈ 2.86 µM); in the assay on Nakaseomyces glabratus it was 2 µg/mL (≈ 5.73 µM); in assay [1] it was 0.125 µg/mL (≈ 0.358 µM); in the assay with Candida albicans, 0.031 µg/mL (≈ 0.0887 µM); in the assay on Candida parapsilosis, 0.125 µg/mL (≈ 0.358 µM).
Take `OC(Cn1cncn1)(Cn1cncn1)c1ccc(F)cc1F` [FLUCONAZOLE]: the MIC50 stood at 1 µg/mL (≈ 3.27 µM) against Candida; 32 µg/mL (≈ 104 µM) in the assay with Pichia kudriavzevii; 1 µg/mL (≈ 3.27 µM) in assay [1]; 0.5 µg/mL (≈ 1.63 µM) with Candida albicans; 1 µg/mL (≈ 3.27 µM) in the assay with Candida parapsilosis. Besides, the MIC90 in the assay on Candida was 16 µg/mL (≈ 52.2 µM); in the assay with Pichia kudriavzevii, 64 µg/mL (≈ 209 µM); in assay [1], 1 µg/mL (≈ 3.27 µM); against Candida albicans, 1 µg/mL (≈ 3.27 µM); with Candida parapsilosis, 2 µg/mL (≈ 6.53 µM).
With `C[C@@H]1[C@H](O)[C@@H](C)/C=C/C=C/C=C/C=C/C=C/C=C/C=C/[C@H](O[C@@H]2O[C@H](C)[C@@H](O)[C@H](N)[C@@H]2O)C[C@@H]2O[C@](O)(C[C@@H](O)C[C@@H](O)[C@H](O)CC[C@@H](O)C[C@@H](O)CC(=O)O[C@H]1C)C[C@H](O)[C@H]2C(=O)O` (stereo in doubt) [AMPHOTERICIN B], the MIC50 was 0.25 µg/mL (≈ 0.271 µM) in the assay on Candida; 0.5 µg/mL (≈ 0.541 µM) in the assay with Pichia kudriavzevii; 0.5 µg/mL (≈ 0.541 µM) in the assay with Nakaseomyces glabratus; 0.5 µg/mL (≈ 0.541 µM) in assay [1]; 0.25 µg/mL (≈ 0.271 µM) in the assay with Candida albicans; 0.25 µg/mL (≈ 0.271 µM) in the assay with Candida parapsilosis. For the same molecule, the MIC90 (against Candida; in the assay with Pichia kudriavzevii; in the assay with Nakaseomyces glabratus; in assay [1]; in the assay with Candida albicans; in the assay with Candida parapsilosis) was 0.5 µg/mL (≈ 0.541 µM) throughout.
As to `Nc1nc(=O)[nH]cc1F` [FLUCYTOSINE], the MIC50 was 0.063 µg/mL (≈ 0.488 µM) against Candida; 16 µg/mL (≈ 124 µM) in the assay on Pichia kudriavzevii; 0.063 µg/mL (≈ 0.488 µM) against Nakaseomyces glabratus; 0.125 µg/mL (≈ 0.968 µM) in assay [1]; 0.125 µg/mL (≈ 0.968 µM) against Candida albicans; 0.125 µg/mL (≈ 0.968 µM) against Candida parapsilosis. Further, the MIC90 against Candida was determined as 2 µg/mL (≈ 15.5 µM); against Pichia kudriavzevii it was 16 µg/mL (≈ 124 µM); in the assay on Nakaseomyces glabratus, 0.063 µg/mL (≈ 0.488 µM); in assay [1], 128 µg/mL (≈ 992 µM); in the assay with Candida albicans, 0.25 µg/mL (≈ 1.94 µM); in the assay with Candida parapsilosis, 0.125 µg/mL (≈ 0.968 µM).
Consider `CCC(C)n1ncn(-c2ccc(N3CCN(c4ccc(OCC5COC(Cn6cncn6)(c6ccc(Cl)cc6Cl)O5)cc4)CC3)cc2)c1=O` (stereo not given) [ITRACONAZOLE], for which the MIC50 is 0.016 µg/mL (≈ 0.0227 µM) in the assay with Candida; 0.5 µg/mL (≈ 0.709 µM) against Pichia kudriavzevii; 0.5 µg/mL (≈ 0.709 µM) with Nakaseomyces glabratus; 0.031 µg/mL (≈ 0.0439 µM) in assay [1]; 0.008 µg/mL (≈ 0.0113 µM) against Candida albicans; 0.016 µg/mL (≈ 0.0227 µM) with Candida parapsilosis. For the same molecule, the MIC90 was 0.25 µg/mL (≈ 0.354 µM) against Candida; 0.5 µg/mL (≈ 0.709 µM) against Pichia kudriavzevii; 1 µg/mL (≈ 1.42 µM) in the assay on Nakaseomyces glabratus; 0.031 µg/mL (≈ 0.0439 µM) in assay [1]; 0.016 µg/mL (≈ 0.0227 µM) with Candida albicans; 0.063 µg/mL (≈ 0.0893 µM) with Candida parapsilosis.
For `C[C@@H](c1nc(-c2ccc(C#N)cc2)cs1)[C@](O)(Cn1cncn1)c1cc(F)ccc1F` [ISAVUCONAZOLE], the MIC50 against Candida amounted to 0.016 µg/mL (≈ 0.0366 µM); with Pichia kudriavzevii, 0.5 µg/mL (≈ 1.14 µM); in the assay with Nakaseomyces glabratus, 0.25 µg/mL (≈ 0.571 µM); in assay [1], 0.031 µg/mL (≈ 0.0709 µM); against Candida albicans it was 0.002 µg/mL (≈ 0.00457 µM); in the assay with Candida parapsilosis, 0.016 µg/mL (≈ 0.0366 µM). The MIC90 in the assay with Candida worked out at 0.5 µg/mL (≈ 1.14 µM); in the assay on Pichia kudriavzevii, 0.5 µg/mL (≈ 1.14 µM); in the assay with Nakaseomyces glabratus it was 0.5 µg/mL (≈ 1.14 µM); in assay [1], 0.063 µg/mL (≈ 0.144 µM); with Candida albicans, 0.004 µg/mL (≈ 0.00914 µM); against Candida parapsilosis, 0.031 µg/mL (≈ 0.0709 µM).
